# Activity calls are given as the source filed them. The rule behind the calls is not given here. Square brackets hold non-standard residues; d marks the D form. Peptide text beside a SMILES is read from it. * marks the point of attachment. Palmitoyl = CCCCCCCCCCCCCCCC(=O)*; Sar = CNCC(=O)O
# Legend:
# Mus musculus [1] = assay: Anticonvulsant activity in CF1 mouse assessed as inhibition of 6 Hz corneal stimulation-induced limbic seizures at 4 mg/kg, ip administered 120 mins before 6 Hz corneal stimulation; type: functional, organism-based; design: dose 4 mg/kg; conditions: Limbic system
# How it was run: (§1)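 Each analogue given ip at 4 mg/kg to five groups of CF-1 mice (n = 4 per group), one group per time point. Seizure challenge was 6 Hz corneal stimulation (32 mA for 3 s, corneal electrodes) at 15, 30, 60, 120 or 240 min after dosing. A mouse without a limbic seizure (jaw chomping, vibrissae twitching, forelimb clonus, Straub tail) was counted as protected.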
# Galanin receptor type 1 = target: T1, Galanin receptor type 1 (Homo sapiens, UniProt P47211); assay: Displacement of europium-labeled galanin from human GalR1 expressed in HEK293 EBNA cells; type: cell-based
# T1 sequence (P47211 whole entry): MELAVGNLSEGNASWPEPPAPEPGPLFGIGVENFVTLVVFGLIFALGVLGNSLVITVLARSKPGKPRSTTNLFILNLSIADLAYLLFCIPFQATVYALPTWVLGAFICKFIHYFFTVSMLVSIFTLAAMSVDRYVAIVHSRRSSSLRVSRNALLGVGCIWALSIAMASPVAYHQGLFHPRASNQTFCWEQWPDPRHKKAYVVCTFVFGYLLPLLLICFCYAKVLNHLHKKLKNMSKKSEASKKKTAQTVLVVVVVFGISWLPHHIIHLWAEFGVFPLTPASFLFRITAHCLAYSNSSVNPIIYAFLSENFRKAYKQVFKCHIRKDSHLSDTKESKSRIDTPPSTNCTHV
# Mus musculus [2] = assay: Anticonvulsant activity in CF1 mouse assessed as inhibition of 6 Hz corneal stimulation-induced limbic seizures at 4 mg/kg, ip administered 240 mins before 6 Hz corneal stimulation; type: functional, organism-based; design: dose 4 mg/kg; conditions: Limbic system; how it was run: as §1
# Mus musculus [3] = assay: Anticonvulsant activity in CF1 mouse assessed as inhibition of 6 Hz corneal stimulation-induced limbic seizures at 4 mg/kg, ip administered 60 mins before 6 Hz corneal stimulation; type: functional, organism-based; design: dose 4 mg/kg; conditions: Limbic system; how it was run: as §1
# Galanin receptor type 2 = target: T2, Galanin receptor type 2 (Homo sapiens, UniProt O43603); assay: Displacement of europium-labeled galanin from human GalR2 expressed in CHO-K1 cells; type: cell-based
# T2 sequence (O43603 whole entry): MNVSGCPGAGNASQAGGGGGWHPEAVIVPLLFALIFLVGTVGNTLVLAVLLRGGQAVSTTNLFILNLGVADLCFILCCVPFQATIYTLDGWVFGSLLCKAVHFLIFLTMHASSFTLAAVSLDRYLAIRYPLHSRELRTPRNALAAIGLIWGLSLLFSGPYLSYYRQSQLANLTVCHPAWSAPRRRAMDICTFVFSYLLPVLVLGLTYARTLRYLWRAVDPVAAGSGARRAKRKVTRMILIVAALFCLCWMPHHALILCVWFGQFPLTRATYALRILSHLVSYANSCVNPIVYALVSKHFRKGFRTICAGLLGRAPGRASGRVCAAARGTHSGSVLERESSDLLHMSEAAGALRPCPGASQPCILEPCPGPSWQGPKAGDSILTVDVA
# [4] = Metabolic stability in rat serum assessed as half life at pH 7.5; type: ADME, cell-free
# How it was run: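 Peptide (final 20 µM) was incubated in 25% rat serum with 0.1 M Tris-HCl pH 7.5 at 37 °C, serum pre-warmed 10 min. Aliquots taken up to 8 h were quenched with 15% TCA in 40% isopropanol, held 15 min at -20 °C and centrifuged. Intact peptide was measured by reversed-phase HPLC peak area, and half-life was calculated from the disappearance.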
# Mus musculus [5] = assay: Anticonvulsant activity in CF1 mouse assessed as inhibition of 6 Hz corneal stimulation-induced limbic seizures at 4 mg/kg, ip administered 15 mins before 6 Hz corneal stimulation; type: functional, organism-based; design: dose 4 mg/kg; conditions: Limbic system; how it was run: as §1
Ki (Galanin receptor type 1) [nM],Ki (Galanin receptor type 2) [nM],half-life [4] [h],Structure (SMILES),Activity (Mus musculus [1]),Activity (Mus musculus [2]),Activity (Mus musculus [3]),Activity (Mus musculus [5])
6,28,8.6,CCCCCCCCCCCCCCCC(=O)NCCCC[C@H](NC(=O)[C@H](CCCCN)NC(=O)[C@@H]1CCCN1C(=O)CNC(=O)[C@H](CC(C)C)NC(=O)[C@H](CC(C)C)NC(=O)[C@H](Cc1ccc(O)cc1)NC(=O)CNC(=O)[C@H](C)NC(=O)[C@H](CO)NC(=O)[C@H](CC(N)=O)NC(=O)[C@H](CC(C)C)NC(=O)[C@@H](NC(=O)[C@H](Cc1c[nH]c2ccccc12)NC(=O)CNC)[C@@H](C)O)C(=O)N[C@@H](CCCCN)C(=O)N[C@@H](CCCCN)C(N)=O,inactive,inactive,inactive,
3.3,65.5,4.8,CCCCCCCCCCCCCCCC(=O)NCCCC[C@H](NC(=O)[C@H](CCCN=C(N)N)NC(=O)[C@H](CCCN=C(N)N)NC(=O)[C@@H]1CCCN1C(=O)CNC(=O)[C@H](CC(C)C)NC(=O)[C@H](CC(C)C)NC(=O)[C@H](Cc1ccc(O)cc1)NC(=O)CNC(=O)[C@H](C)NC(=O)[C@H](CO)NC(=O)[C@H](CC(N)=O)NC(=O)[C@H](CC(C)C)NC(=O)[C@@H](NC(=O)[C@H](Cc1c[nH]c2ccccc12)NC(=O)CNC)[C@@H](C)O)C(=O)N[C@@H](CCCN=C(N)N)C(N)=O,,,,
25.5,108,> 10,CCCCCCCCCCCCCCCC(=O)NCCCC[C@H](NC(=O)[C@@H]1CCCN1C(=O)CNC(=O)[C@H](CC(C)C)NC(=O)[C@H](CC(C)C)NC(=O)[C@H](Cc1ccc(O)cc1)NC(=O)CNC(=O)[C@H](C)NC(=O)[C@H](CO)NC(=O)[C@H](CC(N)=O)NC(=O)[C@H](CC(C)C)NC(=O)[C@@H](NC(=O)[C@H](Cc1c[nH]c2ccccc12)NC(=O)CNC)[C@@H](C)O)C(=O)N[C@@H](CCCCN)C(=O)N[C@@H](CCCCN)C(=O)N[C@@H](CCCCN)C(N)=O,inactive,,,inactive
,,,CCCCCCCCCCCCCCCC(=O)NCCCC[C@@H](NC(=O)[C@H](CCCCN)NC(=O)[C@@H](CCCCN)NC(=O)[C@H]1CCCN1C(=O)CNC(=O)[C@H](CC(C)C)NC(=O)[C@H](CC(C)C)NC(=O)[C@H](Cc1ccc(O)cc1)NC(=O)CNC(=O)[C@H](C)NC(=O)[C@H](CO)NC(=O)[C@H](CC(N)=O)NC(=O)[C@H](CC(C)C)NC(=O)[C@@H](NC(=O)[C@H](Cc1c[nH]c2ccccc12)NC(=O)CNC)[C@@H](C)O)C(=O)N[C@@H](CCCCN)C(N)=O,,,Active,
41.5,215,8.7,CCCCCCCCCCCCCCCC(=O)NCCCC[C@H](NC(=O)[C@H](CCCCN)NC(=O)[C@H](CCCCN)NC(=O)[C@H](CCCCN)NC(=O)[C@H](CCCCN)NC(=O)[C@H](CC(C)C)NC(=O)[C@H](CC(C)C)NC(=O)[C@H](Cc1ccc(O)cc1)NC(=O)CNC(=O)[C@H](C)NC(=O)[C@H](CO)NC(=O)[C@H](CC(N)=O)NC(=O)[C@H](CC(C)C)NC(=O)[C@@H](NC(=O)[C@H](Cc1c[nH]c2ccccc12)NC(=O)CNC)[C@@H](C)O)C(=O)N[C@@H](CCCCN)C(N)=O (H-[Sar]WTLNSAGYLLKKKKK(Palmitoyl)K-NH2),Active,,,
5.3,22.5,> 10,CCCCCCCCCCCCCCCC(=O)NCCCC[C@H](NC(=O)[C@H](CCCCN)NC(=O)[C@H](CCCCN)NC(=O)[C@@H]1CCCN1C(=O)CNC(=O)[C@H](CC(C)C)NC(=O)[C@H](CC(C)C)NC(=O)[C@H](Cc1ccc(O)cc1)NC(=O)CNC(=O)[C@H](C)NC(=O)[C@H](CO)NC(=O)[C@H](CC(N)=O)NC(=O)[C@H](CC(C)C)NC(=O)[C@@H](NC(=O)[C@H](Cc1c[nH]c2ccccc12)NC(=O)CN)[C@@H](C)O)C(=O)N[C@@H](CCCCN)C(N)=O,inactive,inactive,,
1.9,22,> 10,CCCCCCCCCCCCCCCC(=O)NCCCC[C@H](NC(=O)[C@H](CCCCN)NC(=O)[C@H](CCCCN)NC(=O)[C@H](CCCCN)NC(=O)[C@@H]1CCCN1C(=O)CNC(=O)[C@H](CC(C)C)NC(=O)[C@H](CC(C)C)NC(=O)[C@H](Cc1ccc(O)cc1)NC(=O)CNC(=O)[C@H](C)NC(=O)[C@H](CO)NC(=O)[C@H](CC(N)=O)NC(=O)[C@H](CC(C)C)NC(=O)[C@@H](NC(=O)[C@H](Cc1c[nH]c2ccccc12)NC(=O)CNC)[C@@H](C)O)C(N)=O,inactive,inactive,,

Structure (SMILES),Ki (Galanin receptor type 1) [nM],Ki (Galanin receptor type 2) [nM],half-life [4] [h],Activity (Mus musculus [1]),Activity (Mus musculus [2]),Activity (Mus musculus [3]),Activity (Mus musculus [5])
CCCCCCCCCCCCCCCC(=O)NCCCC[C@H](NC(=O)[C@H](CCCCN)NC(=O)[C@H](CCCCN)NC(=O)[C@@H]1CCCN1C(=O)CNC(=O)[C@H](CC(C)C)NC(=O)[C@H](CC(C)C)NC(=O)[C@H](Cc1ccc(O)cc1)NC(=O)CNC(=O)[C@H](C)NC(=O)[C@H](CO)NC(=O)[C@H](CC(N)=O)NC(=O)[C@H](CC(C)C)NC(=O)[C@@H](NC(=O)[C@@H](N)Cc1c[nH]c2ccccc12)[C@@H](C)O)C(=O)N[C@@H](CCCCN)C(N)=O (H-WTLNSAGYLLGPKKK(Palmitoyl)K-NH2),387,48,> 10,,inactive,,
